Data reported in ChEMBL document CHEMBL1131614, “Novel calcium antagonists with both calcium overload inhibition and antioxidant activity. 1. 2-(3, 5-di-tert-butyl-4-hydroxyphenyl)-3-(aminopropyl)thiazolidinones” (J Med Chem, 1998).
Values joined by “and” are separate entries in the source; they are usually repeats but may differ in a detail not shown here. Identical values can stand only once.

Assays:
[1] = species: Rattus norvegicus; assay: In vitro inhibition of veratridine induced rat myocardiac cell death.; format: functional
[2] = biological target: Voltage-dependent L-type calcium channel subunit alpha-1C (Rattus norvegicus, UniProt P22002); assay: In vitro inhibition of K+ induced contractions of the isolated rat aorta.; format: functional, tissue-based
[3] = biological target: T1, Seed linoleate 13S-lipoxygenase-1 (Glycine max) (UniProt P08170); assay: In vitro inhibition of rabbit LDL oxidation by soybean lipoxygenase.; format: functional; parameters: scale not given: the % may be the effect or the level left
T1 sequence (whole entry): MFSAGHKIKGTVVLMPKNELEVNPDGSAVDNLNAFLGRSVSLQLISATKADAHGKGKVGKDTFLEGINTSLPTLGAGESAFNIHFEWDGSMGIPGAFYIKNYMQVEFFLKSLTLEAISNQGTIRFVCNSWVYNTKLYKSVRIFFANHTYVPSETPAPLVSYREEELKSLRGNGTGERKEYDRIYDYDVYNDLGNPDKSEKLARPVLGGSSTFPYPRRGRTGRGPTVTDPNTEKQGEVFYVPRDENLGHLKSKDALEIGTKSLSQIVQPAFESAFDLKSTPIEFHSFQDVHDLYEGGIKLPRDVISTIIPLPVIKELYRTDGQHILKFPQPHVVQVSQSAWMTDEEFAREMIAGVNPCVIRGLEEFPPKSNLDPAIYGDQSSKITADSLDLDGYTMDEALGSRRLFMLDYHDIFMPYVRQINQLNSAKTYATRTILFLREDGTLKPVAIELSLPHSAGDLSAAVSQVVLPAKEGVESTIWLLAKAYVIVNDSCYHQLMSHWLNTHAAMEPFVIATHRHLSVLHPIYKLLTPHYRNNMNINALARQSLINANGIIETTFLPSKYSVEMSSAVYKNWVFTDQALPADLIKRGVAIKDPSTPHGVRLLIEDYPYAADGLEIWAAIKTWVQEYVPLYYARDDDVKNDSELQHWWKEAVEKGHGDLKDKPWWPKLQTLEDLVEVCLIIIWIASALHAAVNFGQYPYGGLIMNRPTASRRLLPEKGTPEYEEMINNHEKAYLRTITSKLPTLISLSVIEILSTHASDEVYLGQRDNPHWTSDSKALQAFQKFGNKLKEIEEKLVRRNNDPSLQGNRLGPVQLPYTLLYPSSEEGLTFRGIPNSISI
How it was run: (§1)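 Compound added to rabbit LDL (Havel method), then soybean lipoxygenase type-IS at 40 μg/mL final. Incubated 24 h at 37 °C in a CO2 incubator. Oxidized LDL separated by gel-permeation chromatography, and fluorescence of the LDL fraction read at ex 360/em 430 nm. Expressed as percent of control.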

[4] = biological target: T1, Seed linoleate 13S-lipoxygenase-1 (Glycine max); assay: In vitro inhibition of rabbit LDL oxidation by soybean lipoxygenase at 0.5 uM; format: functional; how it was run: as §1
[5] = biological target: T1, Seed linoleate 13S-lipoxygenase-1 (Glycine max); assay: In vitro inhibition of rabbit LDL oxidation by soybean lipoxygenase at 5 uM; format: functional; how it was run: as §1

Voltage-dependent L-type calcium channel subunit alpha-1C, sequence (P22002 whole entry): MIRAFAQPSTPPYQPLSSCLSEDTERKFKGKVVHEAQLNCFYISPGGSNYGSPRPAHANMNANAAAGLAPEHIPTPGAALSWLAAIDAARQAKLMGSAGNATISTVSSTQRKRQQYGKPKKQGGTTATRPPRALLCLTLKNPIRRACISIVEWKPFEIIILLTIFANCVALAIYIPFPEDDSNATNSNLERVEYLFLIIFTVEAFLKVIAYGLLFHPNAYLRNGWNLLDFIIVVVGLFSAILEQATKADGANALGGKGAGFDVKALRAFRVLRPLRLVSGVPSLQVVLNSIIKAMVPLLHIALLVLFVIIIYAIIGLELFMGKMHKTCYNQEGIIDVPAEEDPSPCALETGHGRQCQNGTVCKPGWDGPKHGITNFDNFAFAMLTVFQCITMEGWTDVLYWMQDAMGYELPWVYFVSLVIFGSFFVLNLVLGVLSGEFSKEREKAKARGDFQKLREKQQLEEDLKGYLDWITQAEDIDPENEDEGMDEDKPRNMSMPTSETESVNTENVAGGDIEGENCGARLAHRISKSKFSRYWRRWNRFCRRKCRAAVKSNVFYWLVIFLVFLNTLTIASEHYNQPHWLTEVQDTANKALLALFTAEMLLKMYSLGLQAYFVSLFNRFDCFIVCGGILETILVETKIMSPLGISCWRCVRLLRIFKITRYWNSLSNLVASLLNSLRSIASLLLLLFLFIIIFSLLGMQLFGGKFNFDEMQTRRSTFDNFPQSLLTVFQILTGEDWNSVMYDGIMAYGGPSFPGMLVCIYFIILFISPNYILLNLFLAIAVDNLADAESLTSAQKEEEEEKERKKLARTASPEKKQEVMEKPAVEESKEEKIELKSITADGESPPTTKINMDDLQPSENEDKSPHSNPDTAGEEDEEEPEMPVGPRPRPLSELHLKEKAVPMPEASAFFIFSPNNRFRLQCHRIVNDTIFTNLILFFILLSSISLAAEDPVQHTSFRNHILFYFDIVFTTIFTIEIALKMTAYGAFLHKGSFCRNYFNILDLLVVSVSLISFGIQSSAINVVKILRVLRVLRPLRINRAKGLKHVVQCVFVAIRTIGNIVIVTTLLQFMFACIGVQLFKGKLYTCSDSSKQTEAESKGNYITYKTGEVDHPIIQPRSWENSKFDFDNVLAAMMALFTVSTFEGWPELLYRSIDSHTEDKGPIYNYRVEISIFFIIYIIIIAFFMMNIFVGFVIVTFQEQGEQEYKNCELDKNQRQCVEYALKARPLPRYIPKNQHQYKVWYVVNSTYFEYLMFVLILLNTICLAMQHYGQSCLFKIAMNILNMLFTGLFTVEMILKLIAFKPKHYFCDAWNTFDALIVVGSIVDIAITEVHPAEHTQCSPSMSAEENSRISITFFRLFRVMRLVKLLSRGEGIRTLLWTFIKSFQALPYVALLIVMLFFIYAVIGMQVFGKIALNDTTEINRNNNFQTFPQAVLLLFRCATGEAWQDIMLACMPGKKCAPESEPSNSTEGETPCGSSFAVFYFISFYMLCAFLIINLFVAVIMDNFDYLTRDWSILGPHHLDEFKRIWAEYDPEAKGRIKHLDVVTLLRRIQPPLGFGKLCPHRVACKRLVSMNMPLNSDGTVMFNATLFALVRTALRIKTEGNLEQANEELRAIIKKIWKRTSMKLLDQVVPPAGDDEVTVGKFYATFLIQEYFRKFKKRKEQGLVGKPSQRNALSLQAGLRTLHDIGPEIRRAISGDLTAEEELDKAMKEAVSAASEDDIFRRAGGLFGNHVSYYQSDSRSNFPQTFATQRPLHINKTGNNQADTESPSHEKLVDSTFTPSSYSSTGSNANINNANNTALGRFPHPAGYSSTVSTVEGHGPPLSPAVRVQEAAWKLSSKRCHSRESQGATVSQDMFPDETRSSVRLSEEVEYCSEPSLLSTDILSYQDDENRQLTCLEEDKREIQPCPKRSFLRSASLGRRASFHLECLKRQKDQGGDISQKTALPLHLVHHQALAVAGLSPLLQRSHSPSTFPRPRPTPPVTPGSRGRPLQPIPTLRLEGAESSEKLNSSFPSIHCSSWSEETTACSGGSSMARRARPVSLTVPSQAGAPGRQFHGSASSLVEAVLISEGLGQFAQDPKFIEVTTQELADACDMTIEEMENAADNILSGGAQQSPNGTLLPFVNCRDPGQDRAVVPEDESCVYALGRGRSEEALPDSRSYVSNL

SMILES | IC50 [2] | IC>80 [1] | other results
CC(C)(C)c1cc(C2SCC(=O)N2CCCN2CCC(Cc3ccccc3)CC2)cc(C(C)(C)C)c1O (centres undefined) | 0.21 µM | 0.32 µM | 
Cc1cc(C(C)(C)C)c(O)c(C(C)(C)C)c1 |  |  | Control [3]: 19.7% and 0.9%
COc1cc2c(cc1OC)CN(CCCN1C(=O)CSC1c1cc(C(C)(C)C)c(O)c(C(C)(C)C)c1)CC2 (centres undefined) | 0.2 µM | 1 µM | 
CN(CCCN1C(=O)CSC1c1cc(C(C)(C)C)c(O)c(C(C)(C)C)c1)Cc1ccccc1 (centres undefined) | 0.6 µM |  | 
COc1ccc([C@@H]2Sc3ccccc3N(CCN(C)C)C(=O)[C@@H]2OC(C)=O)cc1 [DILTIAZEM] |  | >10 µM | LDL oxidation, % of control [4]: 109%; LDL oxidation remaining (% of control) [5]: 111%
CN(c1nc2ccccc2s1)C1CCN(CCCN2C(=O)CSC2c2cc(C(C)(C)C)c(O)c(C(C)(C)C)c2)CC1 (centres undefined) | 0.23 µM | 1 µM | LDL oxidation, % of control [4]: 25.8%; LDL oxidation remaining (% of control) [5]: 4.9%
CN(c1nc2ccccc2s1)C1CCN(CCCCOc2ccc(F)cc2)CC1 | 0.76 µM | 0.032 µM | 
CN(CCCN1C(=O)CSC1c1cc(C(C)(C)C)c(O)c(C(C)(C)C)c1)CC(O)COc1ccc2c(c1)OCO2 (centres undefined) | 0.43 µM |  | 
CN(CCCN1C(=O)CSC1c1cc(C(C)(C)C)c(O)c(C(C)(C)C)c1)CCOc1ccc2c(c1)OCO2 (centres undefined) | 0.062 µM | 0.32 µM | LDL oxidation, % of control [4]: 12.9%; LDL oxidation remaining (% of control) [5]: 3%
Cc1c(C)c2c(c(C)c1O)CC[C@@](C)(CCC[C@H](C)CCC[C@H](C)CCCC(C)C)O2 |  |  | LDL oxidation, % of control [4]: 60.2%; LDL oxidation remaining (% of control) [5]: 13.2%
COc1ccc(OCCN(C)CCCN2C(=O)CSC2c2cc(C(C)(C)C)c(O)c(C(C)(C)C)c2)cc1OC (centres undefined) | 0.18 µM | 1 µM | 
COc1ccc(CCN(C)CCCN2C(=O)CSC2c2cc(C(C)(C)C)c(O)c(C(C)(C)C)c2)cc1OC (centres undefined) | 0.093 µM | 1 µM | LDL oxidation, % of control [4]: 8.7%; LDL oxidation remaining (% of control) [5]: 0.6%
CN(C)CCCN1C(=O)CSC1c1cc(C(C)(C)C)c(O)c(C(C)(C)C)c1 (centres undefined) | 1.5 µM |  | 
CNCCCN1C(=O)CSC1c1cc(C(C)(C)C)c(O)c(C(C)(C)C)c1 (centres undefined) | 2.4 µM |  | 
COc1ccc(CN(C)CCCN2C(=O)CSC2c2cc(C(C)(C)C)c(O)c(C(C)(C)C)c2)cc1OC (centres undefined) |  | 1 µM | 

Second part, led by results:

IC50 [2] | SMILES | IC>80 [1] | other results
0.23 µM | COc1ccc(OCCN(C)CCCN2C(=O)CSC2c2cc(C(C)(C)C)c(O)c(C(C)(C)C)c2)cc1 (centres undefined) |  | 
4.4 µM | CC(C)(C)c1cc(C2SCC(=O)N2CCCN)cc(C(C)(C)C)c1O (centres undefined) |  | 
0.3 µM | COc1cc(OCCN(C)CCCN2C(=O)CSC2c2cc(C(C)(C)C)c(O)c(C(C)(C)C)c2)cc(OC)c1OC (centres undefined) |  | 
0.42 µM | CN(CCCN1C(=O)CSC1c1cc(C(C)(C)C)c(O)c(C(C)(C)C)c1)CC(O)COc1ccccc1 (centres undefined) |  | 
0.84 µM | CCOCCN(C)CCCN1C(=O)CSC1c1cc(C(C)(C)C)c(O)c(C(C)(C)C)c1 (centres undefined) |  | 
1.2 µM | CN(CCCN1C(=O)CSC1c1cc(C(C)(C)C)c(O)c(C(C)(C)C)c1)CC1CC1 (centres undefined) |  | 
0.25 µM | CN(CCCN1C(=O)CSC1c1cc(C(C)(C)C)c(O)c(C(C)(C)C)c1)Cc1ccc2c(c1)OCO2 (centres undefined) |  | 
1.7 µM | CN(C)CCN(C)CCCN1C(=O)CSC1c1cc(C(C)(C)C)c(O)c(C(C)(C)C)c1 (centres undefined) |  | 
